# Measured values from different studies.
# Each line is one published result; the experiments were not run side by side.
# ERBB2: Receptor tyrosine-protein kinase erbB-2 (ERBB2, Homo sapiens, UniProt P04626)
SMILES,target,test,conditions,endpoint,result
CC(C)OC(=O)CNc1cccc(CN(Cc2ccc(-n3cccn3)cc2)S(=O)(=O)c2cccnc2)n1,"Alpha-2A adrenergic receptor (ADRA2A, Homo sapiens, UniProt P08913)","ligand displacement, radioligand",10 µM,inhibition,4%
O=C(COP(=O)(O)O)[C@@H](O)[C@H](O)[C@H](O)COP(=O)(O)O,"Son of sevenless homolog 1 (SOS1, Homo sapiens, UniProt Q07889)",thermal stability,"5 mM, lysate",ΔTm,-6.2 °C
Cc1cc([C@@H](C)Nc2ccccc2C(=O)O)c2nc(N3CCC(F)(F)CC3)c(C#N)c(=O)n2c1,"Tyrosine-protein kinase ABL1, phosphorylated (ABL1, Homo sapiens, UniProt P00519)","binding, competition with immobilised ligand",1 µM,remaining binding,100%
CN(C)C/C=C/C(=O)Nc1cc2c(Nc3ccc(F)c(Cl)c3)ncnc2cc1O[C@H]1CCOC1,ERBB2,"cell-free assay, competition with immobilised ligand",10 µM,inhibition,~100%
CCc1nn(C)c2nc(-c3ccc(C(=O)O)cc3)nc(NCc3ccc(F)cc3)c12,"cGMP-dependent 3',5'-cyclic phosphodiesterase (PDE2A, Homo sapiens, UniProt O00408)","enzyme activity, inhibitor, radiometric",10 µM,inhibition,35.7%
C=CC(=O)N1CCCN(C(=O)c2cc(Sc3cnc(NC(=O)C4CC4)s3)c(C)cc2OC)C[C@H]1C,"Tyrosine-protein kinase ITK/TSK (ITK, Homo sapiens, UniProt Q08881)","enzyme activity, inhibitor",1 µM,inhibition,> 95%
O=C(O)CNc1cccc(CN(Cc2ccc(-n3cccn3)cc2)S(=O)(=O)c2cccnc2)n1,"Carbonic anhydrase 1 (CA1, Homo sapiens, UniProt P00915)","enzyme activity, inhibitor",10 µM,inhibition,0%
C=CC(=O)N1CCC(COCC(=O)N2CCN(c3nc(-c4cnc(N)nc4C(F)F)nc(N4CCOC[C@@H]4C)n3)CC2)CC1,"Mitogen-activated protein kinase kinase kinase 2 (MAP3K2, Homo sapiens, UniProt Q9Y2U5)","binding, competition with immobilised ligand",1 µM,remaining binding,97%
COc1cc(-c2cncc3c2CN(C)Cc2cc(N4CCNCC4)ccc2-3)cc(OC)c1OC,ERBB2,"enzyme activity, inhibitor",1 µM,remaining activity,106%
CNc1ncc2c(/C=C/C(=O)N3CCC(OC)CC3)nn(Cc3cccc(C(F)(F)F)c3)c2n1,"Tyrosine-protein kinase ABL1 (ABL1, Homo sapiens, UniProt P00519)","enzyme activity, inhibitor, radiometric",1 µM,remaining activity,92%
